Bioassay records: PubChem BioAssay, several laboratories
STAT3 act-1: increases IL-6 driven STAT3 reporter signal; activation (% of control), % at 5.6 µM; 190,000 compounds, 0.91% hits; U3A cells, IL-6 STAT3-luciferase reporter, luminescence; 100% = signal with IL-6 EC80 alone; AID 871;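 active = activation above the screen-wide mean of compound activation plus 3 SD, cut at about 130% in these data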;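 note: 0% = background luminescence of wells with medium and substrate only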
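Material: human U3A cells carrying STAT3-luciferase construct. Measured by: reporter luminescence signal. Timing: compound 1 h, then IL-6 6 h at 37 °C.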
STAT1 act-1: increases IFN-gamma driven STAT1 reporter signal; 200,000 compounds, 2.6% hits; NIH 3T3 STAT1-luciferase reporter, luminescence; 100% = IFN-gamma alone, no compound; activation (% of control), % at 5.5 µM; AID 932;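 active = activation above the screen-wide mean activation plus 3 SD, cut at about 130% in these data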;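 note: raw ratio to IFN-gamma control signal so 100% means no change and 0% no light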
APP 5'UTR act: APP 5'UTR luciferase reporter activation | SH-SY5Y APP 5'UTR luciferase reporter, luminescence; zero percent = DMSO vehicle wells | activation, % at 2 µM | 190,000 compounds, 1% hits | AID 1276;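 active = activation above a set limit, based on mean plus 3 SD of controls, cut at about 140% in these data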
NF-kB expr up: compounds increasing NF-kB expression in human neuronal cells | NF-kB reporter expression; stronger effect = higher value | AID 1239 | fold change at 12.5 µM | 190,000 compounds, 1.6% hits; in the data active = fold change above about 3.3
STAT3 inh: inhibitors of IL-6 induced STAT3 signaling | U3A cells, IL-6 STAT3-luciferase reporter, luminescence; host cell line lacks STAT1 | 190,000 compounds, 0.89% hits | inhibition, % at 5.5 µM;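 active = inhibition above the mean inhibition across all screened compounds plus 3 SD, cut at about 44% in these data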;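 note: 0% = DMSO only wells and 100% = 100 µM nifuroxazide control wells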
STAT1 inh: reduces IFN-gamma driven STAT1 reporter signal. NIH 3T3 STAT1-luciferase reporter, luminescence. AID 920. 200,000 compounds, 0.35% hits. inhibition, % at 5.5 µM;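 active = inhibition above a set limit, the mean inhibition across all tested compounds plus 3 SD, cut at about 34% in these data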;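 note: 0% = IFN-gamma with DMSO and 100% = IFN-gamma with 300 µM nifuroxazide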
STAT3 act-2: STAT3 activation, confirmation assay; 1,200 compounds, 64% hits; potentiation (% of control), % at 5.7 µM; shares compounds with STAT3 act-1; U3A STAT3-luciferase reporter, IL-6 potentiation, luminescence; U3A cells lack STAT1; 100 means same as IL-6 alone;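 active = percent activation of the STAT3 luciferase reporter above a set limit taken from the earlier primary screen, cut at about 130% in these data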;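 note: 0% = background signal of medium plus substrate and 100% = median of IL-6 with DMSO wells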
NFkB act 2: activates NF-kappaB, counter-screen to STAT3 activators | AID 1309 | activation (% of control), % at 5.7 µM | human cells, NF-kappaB reporter activation | 1,200 compounds, 11% hits | shares compounds with STAT3 act-1; in the data active = activation above about 120%;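 note: reporter induced by TNF-alpha stimulation; 100% = median of stimulated DMSO wells and 0% = no signal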
STAT1 act-2: counter-screen for STAT3 activators: STAT1 activation; 1,200 compounds, 13% hits; AID 1318; shares compounds with STAT3 act-1; NIH 3T3 STAT1-luciferase reporter, IFN-gamma, luminescence; activation (% of control), % at 5.7 µM;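 active = activation above the solvent-only control well mean plus 3 SD, set per screening run, cut at about 120% in these data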;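 note: 100% = IFN-gamma with DMSO median signal so 100% means no change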
Starred values were filed as active, the others as inactive; . = no result shown. Hits are enriched below; roughly 5.1% of the tested compounds scored in any of these assays.

SMILES | STAT3 act-1 | STAT1 act-1 | APP 5'UTR act | NF-kB expr up | STAT3 inh | STAT1 inh | STAT3 act-2 | NFkB act 2 | STAT1 act-2
O=C(CN1CCN(Cc2ccccc2)CC1)c1c[nH]c2ccccc12 | 138* | 97 | -11 | 1 | -42 | 3 | 123 | 100 | 98
O=C1/C(=C\c2ccco2)SC(=S)N1Cc1ccccc1 | 168* | 94 | 10 | 1.1 | -66 | 7 | 157* | 100 | 98
C/C(=N\Nc1ccc(Cl)c(C(=O)O)c1)c1cc2ccccc2o1 | 97 | 114 | 11 | 0.99 | 11 | -16 | . | . | .
CCOc1ccccc1NC(=O)COn1nnc2ccccc21 | 103 | 105 | 2 | 1.2 | 0 | -5 | . | . | .
Cc1ccc2nc3sc(C(=O)Nc4c(C)[nH]c(=O)[nH]c4=O)c(N)c3cc2c1 | 95 | 94 | 16 | 0.73 | 5 | 7 | . | . | .
Cc1oc(-c2ccccc2)nc1C(=O)Nc1nccs1 | 140* | 113 | 19 | 1.6 | -40 | -14 | 142* | 107 | 113
Cc1ccc(C(=O)c2cc([N+](=O)[O-])ccc2N2CCCCC2)c(C)c1 | 137* | 100 | -96 | 3.9* | -39 | 0 | 116 | 152* | 108
Nc1ccccc1Sc1nc2ccccc2[nH]1 | 136* | 90 | -3 | 0.97 | -34 | 10 | 159* | 117 | 102
Cc1cccc(C2c3[nH]c4ccccc4c3CCN2C(=O)Cc2n[nH]c(C)n2)n1 (stereo not given) | 137* | 91 | 14 | 0.92 | -35 | 7 | 139* | 100 | 93
COc1ccc(-c2cc(C(F)(F)F)nc(SCCC(=O)N3CCOCC3)n2)cc1 | 85 | 87 | 7 | 1.2 | 23 | 15 | . | . | .
O=C(c1cccc(F)c1)N1CCc2ccccc21 | 145* | 100 | -10 | 1.3 | -53 | 3 | 125 | 103 | 97
Clc1ccc(SCCOCCN2CCc3ccccc3C2)cc1 | 137* | 94 | -3 | 0.8 | -28 | 5 | 123 | 108 | 97
Cc1nn(-c2ccc(Cl)cc2)c(N)c1C(O)(CSc1nccn1C)C(F)(F)F (stereo not given) | 143* | 99 | 9 | 1.4 | -47 | 2 | 134* | 103 | 100
CCc1nnc(NS(=O)(=O)c2ccc(N/C=C(\C=O)c3nc4cc(Cl)ccc4o3)cc2)s1 | 149* | 102 | 4 | 1.2 | -52 | -3 | 135* | 103 | 99
S=C(Nc1ccccn1)Nc1ccccc1Cl | 102 | 124 | 23 | 1.5 | 3 | -30 | . | . | .
COc1cc(NC(=O)c2cc(C(C)C)on2)cc(OC)c1OC | 91 | 96 | 4 | 0.9 | 16 | 5 | . | . | .
CC(=O)N1N=C(c2ccc(C)o2)CC1c1cccc(F)c1 (stereo not given) | 103 | 98 | -8 | 1 | -2 | 3 | . | . | .
CN1CCN(C(=O)c2cccc(COc3cc(Cl)ccc3Cl)c2)CC1 | 116 | 113 | 60 | 1.4 | -17 | -17 | . | . | .
CCSc1nc2sc3c(c2c(=O)[nH]1)CCc1ccccc1-3 | 144* | 101 | -17 | 0.75 | -46 | -1 | 152* | 109 | 94
Cc1ccc(Sc2cnn(-c3ccccc3)c(=O)c2Cl)cc1 | 142* | 98 | -7 | 1.1 | -38 | 2 | 133* | 104 | 98
O=C(CC1Nc2ccccc2NC1=O)NCCc1ccccc1 (stereo not given) | 102 | 109 | 0 | 1.1 | 2 | -9 | . | . | .
Cc1ccccc1C(=O)Nc1cccc(C(=O)N/N=C/c2cc(Cl)cc([N+](=O)[O-])c2O)c1 | 101 | 99 | 5 | 1.1 | 11 | 0 | . | . | .
CCOC(=O)CNC(=S)n1ncnc1N | 125 | 93 | -10 | 1.4 | -13 | 7 | . | . | .
COc1ccc(C)cc1S(=O)(=O)N1c2ccccc2CC1C (stereo not given) | 96 | 99 | 4 | 0.97 | 6 | 2 | . | . | .
CN1C(=O)N(c2ccccc2)C(Nc2nncs2)C1(C)C (stereo not given) | 102 | 90 | -5 | 1.2 | 1 | 11 | . | . | .
SMILES | STAT3 act-1 | STAT1 act-1 | APP 5'UTR act | NF-kB expr up | STAT3 inh | STAT1 inh | STAT3 act-2 | NFkB act 2 | STAT1 act-2
C=CCn1c(SCC)nc2sc3c(c2c1=O)CCc1ccccc1-3 | 137* | 101 | -9 | 1.2 | -32 | -1 | 113 | 104 | 100
CC1(C)OC(=O)C(=CNn2cnc3ccccc3c2=O)C(=O)O1 | 103 | 111 | 132 | 2.2 | 1 | -12 | . | . | .
Cc1ccc2nc(SCC(=O)Nc3cc([N+](=O)[O-])ccc3F)[nH]c2c1 | 139* | 89 | 2 | 1.5 | -53 | 12 | 139* | 107 | 97
COC(=O)C(NC=O)C(O)(Cc1ccccc1)C(F)(F)F (stereo not given) | 158* | 98 | 0 | 1.6 | -63 | 2 | 152* | 106 | 101
Cc1ccc(C)c(N=Nc2nc3ccccc3n2C)c1 | 176* | 126 | 161* | 3.9* | -74 | -28 | 223* | 154* | 237*
Cn1c(Sc2ccc(Cl)cc2)c(C=O)c2ccccc21 | 170* | 88 | 4 | 0.76 | -78 | 14 | 140* | 75 | 81
CCn1c(=O)c2cc(C(=O)N3CCOCC3)sc2c2ccccc21 | 103 | 96 | 22 | 0.76 | 5 | 4 | . | . | .
CC(=O)Nc1ccc(S(=O)(=O)Nc2nc3ccccc3nc2Nc2ccc3ccccc3c2)cc1 | 152* | 98 | 4 | 1.2 | -56 | 2 | 152* | 117 | 113
O=C(O)C1Cc2[nH]cnc2C(c2ccccc2O)N1 (stereo not given) | 143* | 94 | 13 | 0.9 | -48 | 7 | 172* | 103 | 115
COc1ccc(C)cc1NC(=O)C(c1ccccc1)N1CCNC(=O)C1 (stereo not given) | 95 | 98 | 9 | 1.2 | 10 | 2 | . | . | .
COC(=O)C1C(c2ccc(Br)cc2)Nc2nnc(C(F)(F)F)n2C1(C)O (stereo not given) | 98 | 98 | 2 | 1 | 4 | 1 | . | . | .
CCOC(=O)c1c(C)[nH]c(C(=O)Nc2ccc(NC(C)=O)cc2)c1C | 80 | 86 | -13 | 0.94 | 28 | 17 | . | . | .
CSc1ccccc1NC(=O)C1CC(c2ccccc2O)=NO1 (stereo not given) | 137* | 104 | 20 | 0.93 | -42 | -4 | 115 | 111 | 99
